Measurements as given in ChEMBL document CHEMBL4028909, “Discovery of an Orally Bioavailable Benzofuran Analogue That Serves as a β-Amyloid Aggregation Inhibitor for the Potential Treatment of Alzheimer's Disease” (J Med Chem, 2018).
Active and inactive are the calls of the source. The calls are words filed in the database; no cut-off is given here.

What was measured:
[1] = target: Amyloid-beta precursor protein (Homo sapiens) (UniProt P05067); assay: Induction of HFIP-pretreated amyloid beta (1 to 42) (unknown origin) disaggregation at 3.1 to 50 uM after 1 hr by Thioflavin-T fluorescence assay relative to control
Chain of Amyloid-beta precursor protein (Homo sapiens) (P05067 whole entry): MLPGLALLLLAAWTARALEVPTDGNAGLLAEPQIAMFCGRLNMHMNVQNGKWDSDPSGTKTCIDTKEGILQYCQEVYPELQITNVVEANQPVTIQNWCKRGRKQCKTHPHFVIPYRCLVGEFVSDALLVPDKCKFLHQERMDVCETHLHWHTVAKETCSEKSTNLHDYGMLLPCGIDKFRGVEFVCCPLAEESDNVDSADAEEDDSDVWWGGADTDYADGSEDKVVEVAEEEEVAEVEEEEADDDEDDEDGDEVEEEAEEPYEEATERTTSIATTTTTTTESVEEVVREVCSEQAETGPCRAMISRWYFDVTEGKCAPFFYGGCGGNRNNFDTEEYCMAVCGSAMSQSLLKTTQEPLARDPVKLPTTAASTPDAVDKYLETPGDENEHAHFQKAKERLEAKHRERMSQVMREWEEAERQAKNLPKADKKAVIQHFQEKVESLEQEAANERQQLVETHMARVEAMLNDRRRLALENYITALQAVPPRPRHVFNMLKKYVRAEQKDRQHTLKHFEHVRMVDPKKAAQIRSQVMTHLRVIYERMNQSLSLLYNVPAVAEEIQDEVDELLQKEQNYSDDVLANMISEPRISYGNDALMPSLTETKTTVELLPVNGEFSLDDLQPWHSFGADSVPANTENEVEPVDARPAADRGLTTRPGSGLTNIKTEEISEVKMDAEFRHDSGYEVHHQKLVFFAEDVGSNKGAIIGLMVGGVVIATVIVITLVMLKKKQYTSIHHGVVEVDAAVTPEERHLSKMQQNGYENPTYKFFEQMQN

[2] = target: Amyloid-beta precursor protein (Homo sapiens) (UniProt P05067); assay: Induction of HFIP-pretreated amyloid beta (1 to 42) (unknown origin) disaggregation after 1 hr by transmission electron microscopic method
[3] = test system: HT-22; assay: Neuroprotective activity against amyloid beta-induced toxicity in mouse HT22 cells assessed as increase in cell viability preincubated for 1 hr followed by amyloid beta challenge measured after 18 hrs by MTT assay; assay type: functional, cell-based
Summary of the method: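 Mouse hippocampal HT22 cells were treated with compound at several concentrations and then exposed to preformed Aβ aggregates made from 25 μM monomeric Aβ. Viability was read by MTT and scaled between untreated cells and Aβ-only cells. Mean±SD of three independent experiments; one-way ANOVA with Dunnett test.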

[4] = test system: HT-22; assay: Cytotoxicity against mouse HT22 cells assessed as effect on cell viability at 1.25 to 10 uM after 18 hrs by MTT assay; assay type: cell-based; conditions: ht-22, 18 h
Summary of the method: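 Mouse HT22 cells were treated with compound alone at the stated concentrations, without Aβ aggregates. Viability was read by MTT.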

[5] = target: Amyloid-beta precursor protein (Homo sapiens) (UniProt P05067); assay: Induction of HFIP-pretreated amyloid beta (1 to 42) (unknown origin) disaggregation after 48 hrs by silver staining-based SDS-PAGE analysis
Summary of the method: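 Aβ aggregates were incubated with compound for 48 h, with congo red as positive control. Size distribution (monomer, dimer, trimer, high-molecular-weight species) was analysed by SDS-PAGE with silver staining at the start and at the end of incubation.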

[6] = test system: Mus musculus; assay: Reversal of cognitive deficit in amyloid beta (1 to 42)-treated Alzheimer's disease ICR mouse model assessed as step-through latency time at 10 mg/kg, po administered for 3 consecutive days by passive avoidance test; assay type: functional
Summary of the method: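 Acute AD model: preformed Aβ aggregates injected into the brains of normal mice. Compound given orally for three consecutive days, then step-through passive avoidance was tested by a standard protocol. Read-out is step-through latency (sec), compared against control and vehicle groups.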

[7] = test system: Mus musculus; assay: Reversal of cognitive deficit in double APP/PS1 transgenic Alzheimer's disease mouse model assessed as increase in spatial memory function by measuring spontaneous alternation at 100 mg/kg, po qd administered for 8 weeks by Y maze test (reference value: 52.64 +/- 4.15%); assay type: functional
Summary of the method: (§1)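 APP/PS1 double transgenic mice, 29 weeks old, dosed orally once daily at 30 or 100 mg/kg for eight weeks. Y-maze spontaneous alternation (%) was then measured against vehicle-treated mice, and mice were watched for apparent toxicity.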

[8] = test system: Mus musculus; assay: Toxicity in double APP/PS1 transgenic Alzheimer's disease mouse model at 30 to 100 mg/kg, po qd administered for 8 weeks; assay type: organism-based; conditions: in vivo, 1344 h; summary of the method: as §1
[9] = test system: Mus musculus; assay: Antiamyloidogenic activity in po dosed double APP/PS1 transgenic Alzheimer's disease mouse model assessed as decrease in amyloid beta (1 to 42) levels in brain administered as qd for 8 weeks by sandwich ELISA; assay type: functional, organism-based
Summary of the method: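 APP/PS1 mice, 29 weeks old, were dosed orally once daily for eight weeks at 30 or 100 mg/kg, with a vehicle group. Brain tissue was homogenized and amyloid fibrils were solubilized to monomers. Aβ1-40 and Aβ1-42 were then quantified by immunoassay with antibodies specific to monomeric Aβ.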

[10] = AUClast in mouse at 3 mg/kg, iv; assay type: ADME, organism-based; design: dose 3 mg/kg, time 0 - last, route intravenous; conditions: in vivo
Summary of the method: (§2)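 Mice received a single dose of 3 mg/kg i.v. or 3, 10 or 30 mg/kg orally. Plasma concentration-time profiles were analysed for AUC from zero to infinity and to the last measured time (hr*ng/mL), Cmax (ng/mL, C0 after i.v.), Tmax and terminal half-life (hr), and oral bioavailability (%).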

[11] = Terminal half life in mouse at 3 mg/kg, po; assay type: ADME, organism-based; conditions: in vivo, read-out: beta t1/2 (converted)
Summary of the method: (§3)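 Mouse pharmacokinetics: single i.v. dose of 3 mg/kg, or oral doses of 3, 10 and 30 mg/kg. Plasma concentration–time curves gave T1/2 (terminal, hr), Tmax (hr), Cmax, AUC and bioavailability (%).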

[12] = Tmax in mouse at 3 mg/kg, po; assay type: ADME, organism-based; conditions: in vivo; summary of the method: as §3
[13] = AUClast in mouse at 3 mg/kg, po; assay type: ADME, organism-based; design: dose 3 mg/kg, time 0 - last, route oral; conditions: in vivo; summary of the method: as §2
[14] = AUC (infinity) in mouse at 3 mg/kg, po; assay type: ADME, organism-based; design: dose 3 mg/kg, time infinity, route oral; conditions: in vivo; summary of the method: as §2
[15] = Oral bioavailability in mouse at 3 mg/kg; assay type: ADME, organism-based; conditions: in vivo; summary of the method: as §2
[16] = Terminal half life in mouse at 10 mg/kg, po; assay type: ADME, organism-based; conditions: in vivo, read-out: beta t1/2 (converted); summary of the method: as §3
[17] = AUClast in mouse at 10 mg/kg, po; assay type: ADME, organism-based; design: dose 10 mg/kg, route oral, time 0 - last; conditions: in vivo; summary of the method: as §2
[18] = AUC (infinity) in mouse at 10 mg/kg, po; assay type: ADME, organism-based; design: dose 10 mg/kg, time infinity, route oral; conditions: in vivo; summary of the method: as §2
[19] = Oral bioavailability in mouse at 10 mg/kg; assay type: ADME, organism-based; conditions: in vivo; summary of the method: as §2
[20] = Terminal half life in mouse at 30 mg/kg, po; assay type: ADME, organism-based; conditions: in vivo, read-out: beta t1/2 (converted); summary of the method: as §3
[21] = AUClast in mouse at 30 mg/kg, po; assay type: ADME, organism-based; design: dose 30 mg/kg, time 0 - last, route oral; conditions: in vivo; summary of the method: as §2
[22] = Clearance in iv dosed rat; assay type: ADME, organism-based; conditions: in vivo
[23] = Clearance in iv dosed dog; assay type: ADME, organism-based, Canis lupus familiaris; conditions: in vivo
[24] = Clearance in iv dosed monkey; assay type: ADME, organism-based, Macaca mulatta; conditions: rhesus monkey, in vivo
[25] = test system: Canis familiaris; assay: Volume of distribution at steady state in po dosed dog; assay type: ADME, organism-based, Canis lupus familiaris; conditions: in vivo
[26] = test system: Rhesus monkey; assay: Volume of distribution at steady state in po dosed monkey; assay type: ADME, organism-based, Macaca mulatta; conditions: in vivo
[27] = test system: Mus musculus; assay: Volume of distribution at steady state in po ICR mouse; assay type: ADME, organism-based; conditions: in vivo
[28] = Half life in po dosed rat; assay type: ADME, organism-based; conditions: in vivo
[29] = Half life in po dosed dog; assay type: ADME, organism-based, Canis lupus familiaris; conditions: in vivo
[30] = Cmax in po dosed rat; assay type: ADME, organism-based; design: route oral; conditions: in vivo
[31] = Cmax in po dosed dog; assay type: ADME, organism-based, Canis lupus familiaris; design: route oral; conditions: in vivo
[32] = Cmax in po dosed monkey; assay type: ADME, organism-based, Macaca mulatta; design: route oral; conditions: rhesus monkey, in vivo
[33] = Cmax in po dosed ICR mouse; assay type: ADME, organism-based; design: route oral; conditions: in vivo
[34] = AUC in po dosed rat; assay type: ADME, organism-based; conditions: in vivo
[35] = Oral bioavailability in ICR mouse; assay type: ADME, organism-based; conditions: in vivo
[36] = Ratio of AUC in ICR mouse brain to AUC in ICR mouse plasma at 10 mg/kg, po measured at 0.333 hrs; assay type: ADME, organism-based; conditions: read-out: Ratio AUC
Summary of the method: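 ICR mice (n=3) given a single oral dose of 10 mg/kg. Brain and plasma were sampled over nine hours, at 0.333, 1, 3, 6 and 9 h. Kp was calculated as AUC_brain/AUC_plasma.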

[37] = target: Cytochrome P450 2D6 (Homo sapiens, UniProt P10635); assay: Inhibition of CYP2D6 in human liver microsomes preincubated for 5 mins followed by addition of NADPH generating system measured after 20 mins by LC-MS/MS analysis; assay type: ADME
Chain of Cytochrome P450 2D6 (P10635 whole entry): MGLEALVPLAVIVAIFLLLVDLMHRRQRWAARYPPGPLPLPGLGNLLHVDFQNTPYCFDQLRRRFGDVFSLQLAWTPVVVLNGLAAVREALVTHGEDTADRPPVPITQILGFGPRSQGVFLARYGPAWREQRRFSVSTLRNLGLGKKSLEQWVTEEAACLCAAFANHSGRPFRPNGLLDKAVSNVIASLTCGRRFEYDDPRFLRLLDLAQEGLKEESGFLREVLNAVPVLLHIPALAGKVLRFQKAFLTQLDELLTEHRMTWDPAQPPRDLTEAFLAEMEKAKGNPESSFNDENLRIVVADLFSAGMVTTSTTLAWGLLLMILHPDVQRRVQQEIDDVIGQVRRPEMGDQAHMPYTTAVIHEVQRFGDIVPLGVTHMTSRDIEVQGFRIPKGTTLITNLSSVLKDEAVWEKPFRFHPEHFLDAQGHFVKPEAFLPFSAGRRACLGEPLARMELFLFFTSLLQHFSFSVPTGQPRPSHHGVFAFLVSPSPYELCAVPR
Summary of the method: (§4)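 Inhibition of each CYP isozyme (1A2, 2A6, 2C8, 2C9, 2C19, 2D6, 3A4) was measured in human liver microsomes. IC50 values were reported in μM.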

[38] = target: Cytochrome P450 3A4 (Homo sapiens, UniProt P08684); assay: Inhibition of CYP3A4 in human liver microsomes preincubated for 5 mins followed by addition of NADPH generating system measured after 20 mins by LC-MS/MS analysis; assay type: ADME; summary of the method: as §4
Chain of Cytochrome P450 3A4 (P08684 whole entry): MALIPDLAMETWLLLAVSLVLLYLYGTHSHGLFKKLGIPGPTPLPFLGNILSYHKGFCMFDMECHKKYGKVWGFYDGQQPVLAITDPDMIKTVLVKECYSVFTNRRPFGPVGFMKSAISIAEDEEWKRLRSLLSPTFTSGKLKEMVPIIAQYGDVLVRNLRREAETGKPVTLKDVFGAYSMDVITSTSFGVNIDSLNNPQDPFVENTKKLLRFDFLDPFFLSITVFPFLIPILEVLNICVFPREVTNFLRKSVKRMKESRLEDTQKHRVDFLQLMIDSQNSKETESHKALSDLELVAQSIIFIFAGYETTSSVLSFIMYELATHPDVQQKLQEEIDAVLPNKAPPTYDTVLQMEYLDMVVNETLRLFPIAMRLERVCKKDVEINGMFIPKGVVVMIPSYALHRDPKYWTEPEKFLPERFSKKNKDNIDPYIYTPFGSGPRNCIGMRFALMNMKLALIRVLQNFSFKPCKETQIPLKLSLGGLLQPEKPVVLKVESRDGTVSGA

[39] = Half-life in po dosed rat; conditions: in vivo
[40] = Half-life in po dosed ICR mouse; conditions: in vivo

COCCCc1ccc2oc(-c3ccc(OC)c(OC)c3)cc2c1
Activity [1]: 40%
Activity [2]: Active
Activity [3]: Dose-dependent effect
Activity [4]: Non-Toxic
Activity [5]: Active
Time [6]: 201.2 s
Activity [7]: 63.93%
Activity [8]: Non-Toxic
Activity [9]: Dose-dependent effect
AUC(0-t) [10]: 1300 ng·h/mL
half-life [11]: 2 h
Tmax [12]: 0.7 h
AUC(0-t) [13]: 246 ng·h/mL
AUC(0-inf) [14]: 283 ng·h/mL
bioavailability [15]: 21.4%
half-life [16]: 1.6 h
AUC(0-t) [17]: 2240 ng·h/mL
AUC(0-inf) [18]: 2290 ng·h/mL
bioavailability [19]: 51.9%
half-life [20]: 3.3 h
AUC(0-t) [21]: 10400 ng·h/mL
clearance [22]: 33 mL/min/kg
clearance [23]: 29 mL/min/kg
clearance [24]: 7 mL/min/kg
Vdss [25]: 2.7 L/kg
Vdss [26]: 3.8 L/kg
Vdss [27]: 2.5 L/kg
half-life [28]: 3.8 h
half-life [29]: 1.4 h
Cmax [30]: 421 ng/mL
Cmax [31]: 1610 ng/mL
Cmax [32]: 969 ng/mL
Cmax [33]: 944 ng/mL
AUC [34]: 4200 ng·h/mL
bioavailability [35]: 83.3%
Kp at 0.333 h [36]: 1.2
IC50 [37]: > 50 µM
IC50 [38]: > 50 µM
t1/2 [39]: 3.8 h
t1/2 [40]: 5.87 h
